Test results from ChEMBL document CHEMBL1123551, “3-Pyrroline N-oxide bis(carbamate) tumor inhibitors as analogues of indicine N-oxide” (J Med Chem, 1987).

Key:
P388 [1] = experiment: In vivo antileukemic activity against P388 lymphocytic leukemia at a dose of 100 mg/kg administered intraperitoneally expressed as log of the number of tumor cells (cell kill); assay type: ADME, organism-based; set-up: dose 100 mg/kg, route intraperitoneal; details: mouse, ip
Summary of the method: (§1)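 P388 tumor inoculated ip. Drug solution in distilled water injected ip as five daily doses, starting 24 h after inoculation; some compounds were given as suspensions made fresh daily and used immediately.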

P388 [2] = experiment: In vivo antileukemic activity against P388 lymphocytic leukemia at a dose of 12.5 mg/kg administered intraperitoneally expressed as weight change of treated to control animals; assay type: functional, Mus musculus; details: route intraperitoneal
Summary of the method: (§2)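 P388 leukemia inoculated ip. Test drug in distilled water given ip once daily for 5 days, beginning 24 h post-inoculation; some compounds were dosed as suspensions prepared fresh daily and used immediately. Read-out is body weight change of treated animals relative to untreated controls.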

P388 [3] = experiment: In vivo antileukemic activity against P388 lymphocytic leukemia at a dose of 50 mg/kg administered intraperitoneally expressed as weight change of treated to control animals; assay type: functional, Mus musculus; details: route intraperitoneal; summary of the method: as §2
P388 [4] = experiment: In vivo antileukemic activity against P388 lymphocytic leukemia at a dose of 50 mg/kg administered intraperitoneally expressed as log of the number of tumor cells (cell kill); assay type: ADME, organism-based; set-up: dose 50 mg/kg, route intraperitoneal; details: mouse, ip; summary of the method: as §1
P388 [5] = experiment: In vivo antileukemic activity against P388 lymphocytic leukemia at a dose of 50 mg/kg administered intraperitoneally expressed as ratio of survival of treated compared to untreated control animals; assay type: functional, Mus musculus; details: route intraperitoneal
Summary of the method: (§3)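 Drug given ip as a solution in distilled water. Five daily doses, starting 24 h after ip tumor inoculation. % T/C is the survival of treated animals divided by that of untreated controls, expressed as a percent. Log cell kill (KE) is the log of tumor cell number at the end of treatment relative to the start. Weight change of treated animals is recorded relative to controls.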

P388 [6] = experiment: In vivo antileukemic activity against P388 lymphocytic leukemia at a dose of 100 mg/kg administered intraperitoneally expressed as weight change of treated to control animals; assay type: functional, Mus musculus; details: route intraperitoneal; summary of the method: as §2
P388 [7] = experiment: In vivo antileukemic activity against P388 lymphocytic leukemia at a dose of 25 mg/kg administered intraperitoneally expressed as weight change of treated to control animals; assay type: functional, Mus musculus; details: route intraperitoneal; summary of the method: as §2
P388 [8] = experiment: In vivo antileukemic activity against P388 lymphocytic leukemia at a dose of 25 mg/kg administered intraperitoneally expressed as log of the number of tumor cells (cell kill); assay type: ADME, organism-based; set-up: dose 25 mg/kg, route intraperitoneal; details: mouse, ip; summary of the method: as §1
P388 [9] = experiment: In vivo antileukemic activity against P388 lymphocytic leukemia at a dose of 12.5 mg/kg administered intraperitoneally expressed as log of the number of tumor cells (cell kill); assay type: ADME, organism-based; set-up: dose 12.5 mg/kg, route intraperitoneal; details: mouse, ip; summary of the method: as §1
P388 [10] = experiment: In vivo antileukemic activity against P388 lymphocytic leukemia at a dose of 100 mg/kg administered intraperitoneally expressed as ratio of survival of treated compared to untreated control animals; assay type: functional, Mus musculus; details: route intraperitoneal; summary of the method: as §3
P388 [11] = experiment: In vivo antileukemic activity against P388 lymphocytic leukemia at a dose of 25 mg/kg administered intraperitoneally expressed as ratio of survival of treated compared to untreated control animals; assay type: functional, Mus musculus; details: route intraperitoneal; summary of the method: as §3
P388 [12] = experiment: In vivo antileukemic activity against P388 lymphocytic leukemia at a dose of 12.5 mg/kg administered intraperitoneally expressed as ratio of survival of treated compared to untreated control animals; assay type: functional, Mus musculus; details: route intraperitoneal; summary of the method: as §3
P388 [13] = experiment: In vivo antileukemic activity against P388 lymphocytic leukemia at a dose of 15 mg/kg administered intraperitoneally expressed as ratio of survival of treated compared to untreated control animals; assay type: functional, Mus musculus; details: route intraperitoneal; summary of the method: as §3
P388 [14] = experiment: In vivo antileukemic activity against P388 lymphocytic leukemia at a dose of 3.75 mg/kg administered intraperitoneally expressed as ratio of survival of treated compared to untreated control animals; assay type: functional, Mus musculus; details: route intraperitoneal; summary of the method: as §3
P388 [15] = experiment: In vivo antileukemic activity against P388 lymphocytic leukemia at a dose of 3.75 mg/kg administered intraperitoneally expressed as weight change of treated to control animals; assay type: functional, Mus musculus; details: route intraperitoneal; summary of the method: as §2
P388 [16] = experiment: In vivo antileukemic activity against P388 lymphocytic leukemia at a dose of 30 mg/kg administered intraperitoneally expressed as ratio of survival of treated compared to untreated control animals; assay type: functional, Mus musculus; details: route intraperitoneal; summary of the method: as §3
P388 [17] = experiment: In vivo antileukemic activity against P388 lymphocytic leukemia at a dose of 3.75 mg/kg administered intraperitoneally expressed as log of the number of tumor cells (cell kill); assay type: ADME, organism-based; set-up: dose 3.75 mg/kg, route intraperitoneal; details: mouse, ip; summary of the method: as §1
P388 [18] = experiment: In vivo antileukemic activity against P388 lymphocytic leukemia at a dose of 15 mg/kg administered intraperitoneally expressed as log of the number of tumor cells (cell kill); assay type: ADME, organism-based; set-up: dose 15 mg/kg, route intraperitoneal; details: mouse, ip; summary of the method: as §1
P388 [19] = experiment: In vivo antileukemic activity against P388 lymphocytic leukemia at a dose of 7.5 mg/kg administered intraperitoneally expressed as ratio of survival of treated compared to untreated control animals; assay type: functional, Mus musculus; details: route intraperitoneal; summary of the method: as §3
P388 [20] = experiment: In vivo antileukemic activity against P388 lymphocytic leukemia at a dose of 30 mg/kg administered intraperitoneally expressed as log of the number of tumor cells (cell kill); assay type: ADME, organism-based; set-up: dose 30 mg/kg, route intraperitoneal; details: mouse, ip; summary of the method: as §1
P388 [21] = experiment: In vivo antileukemic activity against P388 lymphocytic leukemia at a dose of 30 mg/kg administered intraperitoneally expressed as weight change of treated to control animals; assay type: functional, Mus musculus; details: route intraperitoneal; summary of the method: as §2
P388 [22] = experiment: In vivo antileukemic activity against P388 lymphocytic leukemia at a dose of 7.5 mg/kg administered intraperitoneally expressed as log of the number of tumor cells (cell kill); assay type: ADME, organism-based; set-up: dose 7.5 mg/kg, route intraperitoneal; details: mouse, ip; summary of the method: as §1
P388 [23] = experiment: In vivo antileukemic activity against P388 lymphocytic leukemia at a dose of 15 mg/kg administered intraperitoneally expressed as weight change of treated to control animals; assay type: functional, Mus musculus; details: route intraperitoneal; summary of the method: as §2
P388 [24] = experiment: In vivo antileukemic activity against P388 lymphocytic leukemia at a dose of 7.5 mg/kg administered intraperitoneally expressed as weight change of treated to control animals; assay type: functional, Mus musculus; details: route intraperitoneal; summary of the method: as §2
P388 [25] = experiment: In vivo antileukemic activity against P388 lymphocytic leukemia at a dose of 400 mg/kg administered intraperitoneally expressed as weight change of treated to control animals; assay type: functional, Mus musculus; details: route intraperitoneal; summary of the method: as §2
P388 [26] = experiment: In vivo antileukemic activity against P388 lymphocytic leukemia at a dose of 200 mg/kg administered intraperitoneally expressed as ratio of survival of treated compared to untreated control animals; assay type: functional, Mus musculus; details: route intraperitoneal; summary of the method: as §3
P388 [27] = experiment: In vivo antileukemic activity against P388 lymphocytic leukemia at a dose of 400 mg/kg administered intraperitoneally expressed as log of the number of tumor cells (cell kill); assay type: ADME, organism-based; set-up: dose 400 mg/kg, route intraperitoneal; details: mouse, ip; summary of the method: as §1
P388 [28] = experiment: In vivo antileukemic activity against P388 lymphocytic leukemia at a dose of 200 mg/kg administered intraperitoneally expressed as log of the number of tumor cells (cell kill); assay type: ADME, organism-based; set-up: dose 200 mg/kg, route intraperitoneal; details: mouse, ip; summary of the method: as §1
P388 [29] = experiment: In vivo antileukemic activity against P388 lymphocytic leukemia at a dose of 200 mg/kg administered intraperitoneally expressed as weight change of treated to control animals; assay type: functional, Mus musculus; details: route intraperitoneal; summary of the method: as §2
P388 [30] = experiment: In vivo antileukemic activity against P388 lymphocytic leukemia at a dose of 400 mg/kg administered intraperitoneally expressed as ratio of survival of treated compared to untreated control animals; assay type: functional, Mus musculus; details: route intraperitoneal; summary of the method: as §3
P388 [31] = experiment: In vivo antileukemic activity against P388 lymphocytic leukemia at a dose of 240 mg/kg administered intraperitoneally expressed as ratio of survival of treated compared to untreated control animals; assay type: functional, Mus musculus; details: route intraperitoneal; summary of the method: as §3
P388 [32] = experiment: In vivo antileukemic activity against P388 lymphocytic leukemia at a dose of 240 mg/kg administered intraperitoneally expressed as weight change of treated to control animals; assay type: functional, Mus musculus; details: route intraperitoneal; summary of the method: as §2
P388 [33] = experiment: In vivo antileukemic activity against P388 lymphocytic leukemia at a dose of 240 mg/kg administered intraperitoneally expressed as log of the number of tumor cells (cell kill); assay type: ADME, organism-based; set-up: dose 240 mg/kg, route intraperitoneal; details: mouse, ip; summary of the method: as §1

CC(C)NC(=O)OCC1=C(COC(=O)NC(C)C)C(c2ccccc2)N(C)C1 (centres undefined)
KE (P388 [1]): 5.18 | Weight change (P388 [2]): 0 g | Weight change (P388 [3]): -2 g | KE (P388 [4]): 0.53 | T/C (P388 [5]): 145% | Weight change (P388 [6]): -2.2 g | Weight change (P388 [7]): -0.9 g | KE (P388 [8]): 0 | KE (P388 [9]): 0.84 | T/C (P388 [10]): 225% | T/C (P388 [11]): 136% | T/C (P388 [12]): 121%

CC(C)NC(=O)OCC1=C(COC(=O)NC(C)C)C(c2ccccc2)[N+](C)([O-])C1 (centres undefined)
KE (P388 [1]): -0.11 | Weight change (P388 [2]): 1.6 g | Weight change (P388 [3]): -0.6 g | KE (P388 [4]): -1.16 | T/C (P388 [5]): 116% | Weight change (P388 [6]): -1.5 g | Weight change (P388 [7]): -0.1 g | KE (P388 [8]): -1.5 | KE (P388 [9]): -1.21 | T/C (P388 [10]): 134% | T/C (P388 [11]): 109% | T/C (P388 [12]): 115%

CC(C)NC(=O)OCC1=C(COC(=O)NC(C)C)C(C)(C)[N+](C)([O-])C1c1ccccc1 (centres undefined)
KE (P388 [1]): -1.53 | Weight change (P388 [2]): 2.1 g | Weight change (P388 [3]): 0.9 g | KE (P388 [4]): -1.53 | T/C (P388 [5]): 107% | Weight change (P388 [6]): 0.7 g | Weight change (P388 [7]): 0.1 g | KE (P388 [8]): -1.64 | KE (P388 [9]): -1.54 | T/C (P388 [10]): 107% | T/C (P388 [11]): 100% | T/C (P388 [12]): 108%

CC(C)NC(=O)OCc1cn(C)c(-c2ccccc2)c1COC(=O)NC(C)C
T/C (P388 [13]): 181% | T/C (P388 [14]): 129% | Weight change (P388 [15]): -0.5 g | T/C (P388 [16]): 171% | KE (P388 [17]): -0.7 | KE (P388 [18]): 2.63 | T/C (P388 [19]): 145% | KE (P388 [20]): 1.99 | Weight change (P388 [21]): -3.4 g | KE (P388 [22]): 0.32 | Weight change (P388 [23]): -3.2 g | Weight change (P388 [24]): -1.9 g

CNC(=O)OCC1=CC[N+](C)([O-])C1COC(=O)NC (centres undefined)
KE (P388 [1]): 1.7 | Weight change (P388 [25]): -5.7 g | T/C (P388 [26]): 150% | Weight change (P388 [2]): -3.8 g | Weight change (P388 [3]): -1.5 g | KE (P388 [27]): 0.34 | KE (P388 [28]): 1 | KE (P388 [4]): 0.62 | T/C (P388 [5]): 145% | Weight change (P388 [6]): -2.1 g | Weight change (P388 [7]): -1.2 g | KE (P388 [8]): -1.23 | KE (P388 [9]): 0.39 | T/C (P388 [10]): 159% | Weight change (P388 [29]): -2.4 g | T/C (P388 [11]): 122% | T/C (P388 [12]): 142% | T/C (P388 [30]): 143%

C[N+]1([O-])CC=CC1
T/C (P388 [31]): 108% | Weight change (P388 [32]): -0.2 g | KE (P388 [33]): -0.12
